Assay outcomes as filed in PubChem BioAssay.
In the library only some 3.8% were active in any assay of this set; here they are far more common.
rCAG binder: molecules binding r(CAG) RNA repeats; r(CAG) RNA repeat, TO-PRO-1 dye displacement fluorescence; inhibition, % at 3 µM; 370,000 tested, 1.3% active;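 active = inhibition above the plate cutoff, the mean of all test compounds on that plate plus 3 SD, cut at about 35% in these data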;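 note: 0% = DMSO alone and 100% = 100 µM mitoxantrone as full dye displacement; higher means more dye released from RNA so lower well fluorescence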
Beta2AR agonist: activates human beta-2 adrenergic receptor causing internalization; Am2.2-beta2AR cells, FAP receptor internalization, flow cytometry; response, % (test concentration not listed); 340,000 tested, 0.43% active; AID 504454;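 active = response above a set limit, near 3 SD of response in nonfluorescent compounds, cut at about 42% in these data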
Target sequence (P07550 whole entry, looked up): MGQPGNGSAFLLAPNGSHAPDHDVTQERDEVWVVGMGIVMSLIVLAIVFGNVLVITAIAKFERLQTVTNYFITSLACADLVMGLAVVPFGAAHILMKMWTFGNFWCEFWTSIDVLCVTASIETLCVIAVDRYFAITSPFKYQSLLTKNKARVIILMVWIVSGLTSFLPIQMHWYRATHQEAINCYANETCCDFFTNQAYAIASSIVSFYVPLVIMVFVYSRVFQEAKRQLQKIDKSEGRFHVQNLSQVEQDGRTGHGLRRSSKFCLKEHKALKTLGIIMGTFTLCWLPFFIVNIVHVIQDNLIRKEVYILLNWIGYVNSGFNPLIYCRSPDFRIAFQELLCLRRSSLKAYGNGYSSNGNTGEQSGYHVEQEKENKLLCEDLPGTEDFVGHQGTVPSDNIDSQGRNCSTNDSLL
MPTP inh: inhibitors of mitochondrial permeability transition pore; isolated mouse mitochondria, Ca2+ swelling absorbance, 30 min; inhibition, % at 10 µM; 360,000 tested, 1.4% active; AID 602449;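 active = inhibition of 50% or more, scaled per plate between neutral and stimulator controls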;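 note: 0% = DMSO wells given calcium and 100% = 1 mM EGTA wells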
T cell HTS: modulates CD8 T cell binding to vesicles | 2C CD8+ T cell-vesicle binding, flow cytometry; active compounds read low | response (vesicle binding), % at 7 µM | 330,000 tested, 0.068% active | AID 2052;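 active = response, share of CD8 T cells binding vesicles, and their 90th percentile fluorescence all below set limits, cut at about 80% in these data, passing the limit was not always enough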;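 note: values below 100% mean blocked vesicle binding to the CD8+ T cells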
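Assay system – 2C mouse CD8+ T cells · Also added – QL9-loaded Drosophila micro-vesicles · Timing – Cell–vesicle co-incubation 1.5 h at 37 °C, staining 20 min on ice · Signal – flow cytometry of vesicle-bound cells · Measure – percent CD8+ FL2 mean versus row control · Controls – Peptide-free naked vesicles (low) and QL9 vesicles with 0.7% DMSO vehicle (high)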
V-ATPase pH: alters yeast V-ATPase proton transport | 350,000 tested, 0.37% active | S. cerevisiae, pHLuorin cytosolic pH fluorescence | response, % at 10 µM; in the data active = response mostly above about 7.3%, no sharp cut-off; inactive = mostly below about 5.4%; note: actives read high
Granule exo inh: lytic granule exocytosis inhibition | TALL-104 LAMP-1 surface exposure, flow cytometry; cells stimulated with thapsigargin and PMA | 360,000 tested, 0.66% active | inhibition, % at 10 µM;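 active = inhibition above about 55%, limit read from the data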
MPTP counter: mitochondrial membrane potential, counter-screen. shares compounds with MPTP inh. isolated mitochondria, Rhodamine 123 fluorescence. inhibition, % at 10 µM. 5,000 tested, 78% active. AID 624504; in the data active = inhibition above about 22%;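 note: 0% = DMSO vehicle and 100% = positive control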
MPTP swell DR: MPTP inhibition, dose response swelling confirmation. IC50, µM. AID 651561. shares compounds with MPTP inh. isolated mitochondria swelling, absorbance. 780 tested, 58% active; in the data active = IC50 below about 20 µM
MPTP cs DR: counter-screen for mitochondrial permeability transition pore inhibitors, dose response; IC50, µM; isolated mitochondria counterscreen, fluorescence read-out; shares compounds with MPTP inh; 780 tested, 49% active; in the data active = IC50 below about 80 µM
The depositor's hits bear a star; i = inactive; . = no result shown.

SMILES | rCAG binder | Beta2AR agonist | MPTP inh | T cell HTS | V-ATPase pH | Granule exo inh | MPTP counter | others
COc1ccc(OC)c2c1C(=O)c1ccccc1C2=O | -13 | . | . | 317 | . | . | .
Cc1ccc(NC(=O)Cc2cccc(OC(F)F)c2)c(S(=O)(=O)N2CCOCC2)c1 | 3 | . | . | . | . | . | .
N#CC1=C(N)SC(N)=C(C#N)C1CCc1ccccc1 | 25 | -68 | 96* | 207 | 5 | 8 | 67*
COc1ccc(CC(=O)Nc2nc(-c3ccc(F)c(F)c3)cs2)cc1 | 5 | -3 | 0 | 0 | 3 | 36 | .
Cc1ccc(OCCCCn2ccnc2C)c(C)c1 | -6 | 3 | 61* | 212 | -1 | -3 | 27*
CSc1ccccc1CNc1nc(NCC2CC2)nc2ccsc12 | 1 | . | 91* | . | . | 12 | 102*
O=C(CC1CCCC1)N[C@H](C(=O)N1CCC[C@H]1C(=O)NC1CCCC1)c1ccccc1 | 0 | . | . | . | . | . | .
COc1ccc(C(CNC(=O)c2oc3ccc(Br)cc3c2C)N2CCCCC2)cc1 (configuration not stated) | -1 | 1 | 86* | 292 | -1 | 48 | -11 | MPTP swell DR=16*;MPTP cs DR=>80
O=C(C(=O)N1CCC(CNC(=O)c2sc3ccccc3c2Cl)CC1)c1cccs1 | 4 | . | . | . | . | . | .
O=S(=O)(c1ccc(Cl)cc1)N1CCN(c2ncnc3sccc23)CC1 | 5 | 0 | 70* | 107 | -1 | 4 | 94*
O=c1oc2cc(Oc3c([N+](=O)[O-])cc(C(F)(F)F)cc3[N+](=O)[O-])ccc2c2c1CCCC2 | 1 | 10 | 86* | 550 | -1 | -3 | 89*
COc1ccc(OC)c(NC(=O)Cc2csc(NC(=O)Nc3ccccc3OC)n2)c1 | 11 | 3 | 0 | 222 | 2 | 6 | .
CCCCCN=C(N)N/N=C/c1c[nH]c2ccc(OC)cc12 | 12 | 47* | 85* | 103 | -1 | 3 | 23*
COCCN1Cc2cc(C(=O)OC)c3c(c2C1=O)c1cc(OC)ccc1n3C(=O)c1ccccc1 | 8 | . | . | . | . | . | .
O=C(Nc1ccc([N+](=O)[O-])cc1)Nc1cnccn1 | 3 | 4 | 69* | 344 | 1 | -1 | 89*
COc1cc(CNCc2ccc(SC)cc2)cc(OC)c1 | -3 | -7 | 56* | 130 | -3 | 2 | 16 | MPTP swell DR=11*;MPTP cs DR=18*
COc1ccc2c(c1)CNC2CS(=O)(=O)NCCc1ccccc1 (configuration not stated) | 10 | . | . | . | . | . | .
CC(C)CN1C(=O)C[C@@]2(C(=O)N(C)c3ccc(NS(=O)(=O)C4CCCCC4)cc32)C1c1ccccc1 (some centres not stated) | 3 | . | . | . | . | . | .
CCOC(=S)SCC(=O)Nc1nc(-c2ccc(Br)cc2)cs1 | 9 | 11 | 80* | 323 | 0 | 2 | 75*
Cc1nn(-c2ccc(Cl)cc2)c2[nH]c(CCl)cc(=O)c12 | 28 | 9 | 81* | 182 | 3 | -5 | 81*
CC(=O)C1(C(=O)NC2CCCC2)CC(c2ccccc2C(F)(F)F)=NO1 (configuration not stated) | 2 | . | . | . | . | . | .
N#CC(c1ccccc1)c1ccc2c(C(F)(F)F)cc(C(F)(F)F)nc2n1 (configuration not stated) | 0 | 19 | 93* | 444 | 3 | -1 | 70*
Cc1csc(NC(=O)c2cc(C)nc3ccccc23)n1 | 0 | -4 | 4 | 854 | -4 | -1 | .
O=C(Nc1ccncc1)Nc1cccc(C(F)(F)F)c1 | 2 | -3 | 81* | 72 | 0 | 0 | 99*
COc1ccc(C(=O)CSc2nnc(-c3cccs3)o2)cc1OC | -2 | . | . | . | . | . | .
SMILES | rCAG binder | Beta2AR agonist | MPTP inh | T cell HTS | V-ATPase pH | Granule exo inh | MPTP counter | others
Cc1ccc(OCC(=O)NC2=NCCS2)cc1 | 1 | 1 | 3 | 156 | -7 | -2 | .
O=C(Cc1ccc(S(=O)(=O)N2CCOCC2)s1)Nc1cc(C(F)(F)F)cc(C(F)(F)F)c1 | 4 | 9 | 69* | 215 | -1 | 4 | 78*
Cc1ccc(C(=O)NNC(=S)Nc2cccc(Cl)c2Cl)cc1[N+](=O)[O-] | . | 3 | 103* | 206 | -2 | -2 | 85*
Cc1cc2nc(CCN(C(=S)NCC(C)C)C3CCCC3)[nH]c2cc1C | -2 | 11 | 85* | 670 | -3 | 1 | 84*
Cc1ccccc1OCCCCCNCCO | -4 | 9 | -2 | . | 1 | -1 | .
O=C(Nc1ccc(Br)cc1)c1cc(-c2ccncc2)nc2ccccc12 | 8 | 1 | 1 | 472 | 2 | 8 | .
C=CCN(CC#Cc1ccc(C(F)(F)F)cc1)Cc1ccc(OC)cc1OC | 3 | . | . | . | . | . | .
COC(=O)C1=C(C)N(Cc2ccccc2)C(=NCc2cccc(C(F)(F)F)c2)N[C@H]1c1cccc(C(F)(F)F)c1 | . | 32 | 88* | 172 | 5 | 0 | -1
Cc1cc(/C=C2/SC(=S)N(c3ccc([N+](=O)[O-])cc3)C2=O)c(C)n1-c1cccnc1 | 16 | 9 | 95* | 286 | 3 | 58* | 95*
COc1ccc(-c2csc(NC(=O)CSc3nc(C)cs3)n2)cc1 | 1 | 2 | 31 | 207 | -3 | 1 | .
CCOC(=O)c1ccc(NC(=O)CCc2nc(-c3ccc(Cl)cc3)no2)cc1 | 2 | -6 | 97* | 0 | 1 | 3 | 81*
Cc1noc(C)c1CSc1nc2ccccc2nc1NS(=O)(=O)c1ccc(Cl)cc1 | . | 9 | 88* | 242 | 2 | 4 | 87*
O=C(Nc1ccccc1)OCCN1C(=O)CCC12CCC(c1ccccc1)CC2 (configuration not stated) | 2 | . | . | . | . | . | .
Cc1cccc2nc(-c3ccccc3)c(-c3ccc(CN4CCC5(CC4)CNc4ccccc45)cc3)nc12 | 11 | . | . | . | . | . | .
